In ChEMBL document CHEMBL3425486, “Lathyrol diterpenes as modulators of P-glycoprotein dependent multidrug resistance: structure-activity relationship studies on Euphorbia factor L3 derivatives” (J Med Chem, 2015):

How the values were obtained:
MCF7 = assay: Cytotoxicity against human MCF7 cells assessed as reduction in cell viability after 48 hrs by SRB colorimetric assay; assay type: functional, cell-based; details: MCF7, 48 h
Summary of the method: (§1)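 MCF-7 from ATCC and its stepwise ADR-selected resistant subline, grown in RPMI-1640 with 10% FBS and penicillin/streptomycin at 37 °C, 5% CO2. 1 × 10^4 cells/well exposed to graded compound concentrations for 48 h. Cells fixed with 10% TCA, stained with 0.4% SRB in 1% acetic acid, dye extracted with 10 mM Tris base, OD read at 490 nm. Taxol positive control.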

[1] = biological target: ATP-dependent translocase ABCB1 (Homo sapiens, UniProt P08183); assay: Inhibition of P-gp in human MCF7/ADR cells assessed as reversal of multidrug resistance by measuring relative enhancement intensity for adriamycin-induced cytotoxicity at 10 uM after 48 hrs by SRB colorimetric assay; assay type: cell-based; design: scale not given: the % may be the effect or the level left; details: nci/adr-res
ATP-dependent translocase ABCB1, sequence (P08183 whole entry): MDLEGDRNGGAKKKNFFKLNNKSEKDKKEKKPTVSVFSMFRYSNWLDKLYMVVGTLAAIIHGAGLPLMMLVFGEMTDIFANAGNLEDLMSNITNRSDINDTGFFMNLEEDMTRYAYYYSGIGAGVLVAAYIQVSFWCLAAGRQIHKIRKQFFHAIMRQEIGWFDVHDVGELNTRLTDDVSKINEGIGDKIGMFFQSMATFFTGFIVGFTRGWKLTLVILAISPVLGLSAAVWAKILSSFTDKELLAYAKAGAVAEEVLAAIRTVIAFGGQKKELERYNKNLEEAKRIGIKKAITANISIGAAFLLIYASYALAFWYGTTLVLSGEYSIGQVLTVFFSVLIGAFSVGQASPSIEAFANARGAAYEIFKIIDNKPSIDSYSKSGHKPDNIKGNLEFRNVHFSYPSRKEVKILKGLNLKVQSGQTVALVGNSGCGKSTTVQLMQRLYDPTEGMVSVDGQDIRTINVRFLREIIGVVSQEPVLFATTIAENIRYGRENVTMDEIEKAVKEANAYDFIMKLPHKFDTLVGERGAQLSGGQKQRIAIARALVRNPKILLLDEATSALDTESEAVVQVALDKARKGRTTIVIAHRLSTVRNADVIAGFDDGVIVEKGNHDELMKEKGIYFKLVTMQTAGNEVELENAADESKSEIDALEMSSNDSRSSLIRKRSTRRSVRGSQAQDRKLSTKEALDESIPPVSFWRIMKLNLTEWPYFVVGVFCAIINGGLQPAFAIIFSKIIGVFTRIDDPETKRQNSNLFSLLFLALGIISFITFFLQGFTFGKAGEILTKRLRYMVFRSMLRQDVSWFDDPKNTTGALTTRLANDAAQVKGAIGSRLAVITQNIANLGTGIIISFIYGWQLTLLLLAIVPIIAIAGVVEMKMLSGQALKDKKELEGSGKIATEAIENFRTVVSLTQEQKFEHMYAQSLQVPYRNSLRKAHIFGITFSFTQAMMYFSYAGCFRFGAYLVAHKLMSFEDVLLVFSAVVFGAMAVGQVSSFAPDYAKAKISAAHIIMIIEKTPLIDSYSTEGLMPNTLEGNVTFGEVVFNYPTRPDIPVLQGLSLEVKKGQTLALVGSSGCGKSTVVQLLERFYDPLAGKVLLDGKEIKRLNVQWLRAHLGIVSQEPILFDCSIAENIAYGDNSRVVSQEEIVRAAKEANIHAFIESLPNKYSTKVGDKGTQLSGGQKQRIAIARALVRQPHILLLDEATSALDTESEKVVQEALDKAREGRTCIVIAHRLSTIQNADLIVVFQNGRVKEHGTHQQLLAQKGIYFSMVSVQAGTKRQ

[2] = Cytotoxicity against human MCF7/ADR cells assessed as reduction in cell viability after 48 hrs by SRB colorimetric assay; assay type: functional, cell-based; details: NCI/ADR-RES; summary of the method: as §1
NCI/ADR-RES = assay: Inhibition of P-gp in human MCF7/ADR cells assessed as reversal of multidrug resistance at 10 uM by measuring ratio of EC50(adriamycin)/EC50(adriamycin + compound) after 48 hrs by SRB colorimetric assay; assay type: cell-based
[3] = Inhibition of P-gp in human MCF7/ADR cells assessed as reversal of multidrug resistance at 10 uM by measuring EC50 for adriamycin-induced cytotoxicity after 48 hrs by SRB colorimetric assay; details: nci/adr-res

Compound | IC50 (MCF7) | Activity [1] | IC50 [2] | Ratio EC50 (NCI/ADR-RES) | EC50 [3]
C=C1CC[C@H]2[C@@H]([C@@H]3O[C@]4(C[C@H](C)[C@H](OC(=O)CCc5ccccc5)[C@@H]4[C@H]1OC(=O)CCc1ccccc1)C(=O)[C@@H]3C)C2(C)C | 14.2 µM | 8.3% | 40.1 µM | 1.6 | 
C=C1CC[C@H]2[C@@H](/C=C(\C)C(=O)[C@@]3(O)C[C@H](C)[C@H](OC(=O)Cc4cccc5ccccc45)[C@@H]3[C@H]1OC(=O)Cc1cccc3ccccc13)C2(C)C | 13.4 µM | 10.1% | > 100 µM | 1.4 | 
C=C1CC[C@H]2[C@@H](/C=C(\C)C(=O)[C@@]3(O)C[C@H](C)[C@H](OC(=O)/C=C/c4ccccc4)[C@@H]3[C@H]1OC(=O)c1ccccc1)C2(C)C | 14.2 µM | 12.1% | 42.1 µM | 9.8 | 
C=C1CC[C@H]2[C@@H](/C=C(\C)C(=O)[C@@]3(O)C[C@H](C)[C@H](O)[C@@H]3[C@H]1OC(=O)CCCC)C2(C)C | 13.1 µM | 0.1% | 57.9 µM | 0.8 | 
C=C1CC[C@H]2[C@@H]([C@@H]3O[C@]4(C[C@H](C)[C@H](OC(=O)c5ccccc5)[C@@H]4[C@H]1OC(=O)c1ccccc1)C(=O)[C@@H]3C)C2(C)C | 25.2 µM | 6.8% | > 100 µM | 3.2 | 
C=C1CC[C@H]2[C@@H](/C=C(\C)C(=O)[C@@]3(O)C[C@H](C)[C@H](OC(=O)CCc4ccccc4)[C@@H]3[C@H]1OC(=O)CCc1ccccc1)C2(C)C | 28.7 µM | 6% | > 100 µM | 1.3 | 
C=C1CC[C@H]2[C@@H](/C=C(\C)C(=O)[C@@]3(O)C[C@H](C)[C@H](O)[C@@H]3[C@H]1OC(=O)CCc1ccccc1)C2(C)C | 11 µM | 11.6% | 23.4 µM | 3.5 | 
C=C1CC[C@H]2[C@@H]([C@@H]3O[C@]4(C[C@H](C)[C@H](OC(=O)CCCCC)[C@@H]4[C@H]1OC(=O)CCCCC)C(=O)[C@H]3C)C2(C)C | 48.1 µM | 6.8% | > 100 µM | 7 | 
C=C1CC[C@H]2[C@@H]([C@@H]3O[C@]4(C[C@H](C)[C@H](OC(=O)Cc5ccccc5)[C@@H]4[C@H]1OC(=O)Cc1ccccc1)C(=O)[C@H]3C)C2(C)C | 28.5 µM | 11.6% | > 100 µM | 2.1 | 
C=C1CC[C@H]2[C@@H]([C@@H]3O[C@]4(C[C@H](C)[C@H](OC(=O)c5ccccc5)[C@@H]4[C@H]1OC(=O)c1ccccc1)C(=O)[C@H]3C)C2(C)C | 34.9 µM | 4.3% | > 100 µM | 1.7 | 20.49 µM
C=C1CC[C@H]2[C@@H](/C=C(\C)C(=O)[C@@]3(O)C[C@H](C)[C@H](OC(=O)CCCCC)[C@@H]3[C@H]1OC(=O)CCCCC)C2(C)C | 47.1 µM | 5.8% | > 100 µM | 1.9 | 18.51 µM
C=C1CC[C@H]2[C@@H](/C=C(\C)C(=O)[C@@]3(O)C[C@H](C)[C@H](O)[C@@H]3[C@H]1OC(=O)CC)C2(C)C | 32.1 µM | 11.3% | 53.5 µM | 2.3 | 
C=C1CC[C@H]2[C@@H]([C@@H]3O[C@]4(C[C@H](C)[C@H](OC(=O)Cc5cccc6ccccc56)[C@@H]4[C@H]1OC(=O)Cc1cccc4ccccc14)C(=O)[C@H]3C)C2(C)C | 84.9 µM | 10.4% | > 100 µM | 1.4 | 
C=C1CC[C@H]2[C@@H](/C=C(\C)C(=O)[C@@]3(O)C[C@H](C)[C@H](OC(=O)CC)[C@@H]3[C@H]1OC(=O)c1ccccc1)C2(C)C | 8.47 µM | 12.1% | 63.3 µM | 8.2 | 4.22 µM
C=C1CC[C@H]2[C@@H]([C@@H]3O[C@]4(C[C@H](C)[C@H](OC(=O)CCc5ccccc5)[C@@H]4[C@H]1OC(=O)CCc1ccccc1)C(=O)[C@H]3C)C2(C)C | 46.8 µM | 6.9% | > 100 µM | 1.2 | 
C=C1CC[C@H]2[C@@H]([C@@H]3O[C@]4(C[C@H](C)[C@H](OC(=O)/C=C/c5ccccc5)[C@@H]4[C@H]1OC(=O)/C=C/c1ccccc1)C(=O)[C@H]3C)C2(C)C | 64.2 µM | 2.1% | > 100 µM | 3.6 | 9.68 µM
C=C1CC[C@H]2[C@@H]([C@@H]3O[C@]4(C[C@H](C)[C@H](OC(=O)Cc5ccccc5)[C@@H]4[C@H]1OC(=O)Cc1ccccc1)C(=O)[C@@H]3C)C2(C)C | 28.5 µM | 4% | 55 µM | 1.6 | 

Compound | IC50 (MCF7) | Activity [1] | IC50 [2] | Ratio EC50 (NCI/ADR-RES) | EC50 [3]
C=C1CC[C@H]2[C@@H](/C=C(\C)C(=O)[C@@]3(O)C[C@H](C)[C@H](O)[C@@H]3[C@H]1OC(=O)c1ccccc1)C2(C)C | 11.6 µM | 7.5% | 55.3 µM | 1.5 | 
C=C1CC[C@H]2[C@@H](/C=C(\C)C(=O)[C@@]3(O)C[C@H](C)[C@H](O)[C@@H]3[C@H]1OC(=O)Cc1ccccc1)C2(C)C | 14.8 µM | 9.6% | 42.9 µM | 7.4 | 
C=C1CC[C@H]2[C@@H](/C=C(\C)C(=O)[C@@]3(O)C[C@H](C)[C@H](O)[C@@H]3[C@H]1OC(=O)C(C)C)C2(C)C | 17 µM | 10.1% | 66.3 µM | 3.2 | 
C=C1CC[C@H]2[C@@H](/C=C(\C)C(=O)[C@@]3(O)C[C@H](C)[C@H](O)[C@@H]3[C@H]1OC(=O)CCCCC)C2(C)C | 18.1 µM | 9.1% | 46.1 µM | 3 | 11.45 µM
C=C1CC[C@H]2[C@@H](/C=C(\C)C(=O)[C@@]3(O)C[C@H](C)[C@H](OC(C)=O)[C@@H]3[C@H]1OC(C)=O)C2(C)C | 21.6 µM | 4.7% | 41 µM | 4.1 | 
C=C1CC[C@H]2[C@@H](/C=C(\C)C(=O)[C@@]3(O)C[C@H](C)[C@H](O)[C@@H]3[C@H]1OC(=O)/C=C/c1ccccc1)C2(C)C | 8.24 µM | 9.1% | 58.8 µM | 2.7 | 
C=C1CC[C@H]2[C@@H](/C=C(\C)C(=O)[C@@]3(O)C[C@H](C)[C@H](O)[C@@H]3[C@H]1OC(C)=O)C2(C)C | 26.6 µM | 7.1% | 80.7 µM | 1.9 | 
C=C1CCC(=C(C)C)[C@H]2C[C@@H](C)C(=O)[C@@]3(C[C@H](C)[C@H](OC(C)=O)[C@@H]3[C@H]1OC(C)=O)O2 | 45.8 µM | 2.4% | 65.2 µM | 1.9 | 
C=C1CC[C@H]2[C@@H](/C=C(\C)C(=O)[C@@]3(O)C[C@H](C)[C@H](OC(=O)CC)[C@@H]3[C@H]1OC(=O)CC)C2(C)C | 18.6 µM | 4.6% | 45 µM | 2.8 | 
C=C1CC[C@H]2[C@@H](/C=C(\C)C(=O)[C@@]3(O)C[C@H](C)[C@H](O)[C@@H]3[C@H]1OC(=O)CC(C)C)C2(C)C | 14.8 µM | 4.7% | 60.8 µM | 4.1 | 
C=C1CC[C@H]2[C@@H]([C@@H]3O[C@]4(C[C@H](C)[C@H](OC(=O)CCC)[C@@H]4[C@H]1OC(=O)CCC)C(=O)[C@H]3C)C2(C)C | 19.1 µM | 7.7% | > 100 µM | 3 | 
C=C1CC[C@H]2[C@@H](/C=C(\C)C(=O)[C@@]3(O)C[C@H](C)[C@H](OC(=O)c4ccccc4)[C@@H]3[C@H]1OC(=O)Cc1cccc3ccccc13)C2(C)C | 4.16 µM | 11.1% | > 100 µM | 4 | 
C=C1CC[C@H]2[C@@H](/C=C(\C)C(=O)[C@@]3(O)C[C@H](C)[C@H](O)[C@@H]3[C@H]1OC(=O)c1cccnc1)C2(C)C | 17.3 µM | 10.3% | 19.3 µM | 2.3 | 
C=C1CC[C@H]2[C@@H](/C=C(\C)C(=O)[C@@]3(O)C[C@H](C)[C@H](O)[C@@H]3[C@H]1O)C2(C)C | 34 µM | 7.3% | 59.6 µM | 3 | 
C=C1CC[C@H]2[C@@H](/C=C(\C)C(=O)[C@@]3(O)C[C@H](C)[C@H](OC(=O)CC)[C@@H]3[C@H]1OC(=O)Cc1ccccc1)C2(C)C | 9.57 µM | 9.3% | 76 µM | 8.1 | 
C=C1CC[C@H]2[C@@H](/C=C(\C)C(=O)[C@@]3(O)C[C@H](C)[C@H](OC(=O)Cc4ccccc4)[C@@H]3[C@H]1OC(=O)Cc1ccccc1)C2(C)C | 8.93 µM | 9.5% | 36.3 µM | 2.6 | 
